Common to all, as to details: R6, 48 h
Experiment [1] deals with Streptococcus pneumoniae. Put plainly: Antimicrobial activity against Streptococcus pneumoniae R6 harboring PBP2x2349 and PBP1a2349 mutant gene after 48 hrs by agar dilution method. The format is functional. In short, it runs like this: (§1)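 Agar dilution on blood agar plates (D-agar with 3% defibrinated sheep blood), natural atmosphere, inoculated with cells from exponentially growing cultures in C-medium with 0.2% yeast extract grown at 37°C without aeration; narrow range of antibiotic concentrations to detect subtle susceptibility differences; MIC read after 48 h at 37°C.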
For orientation: Agar dilution tests growth on a series of plates holding different concentrations.

For experiment [2], the system named is Streptococcus pneumoniae. Put plainly: Antimicrobial activity against Streptococcus pneumoniae R6 harboring PBP2x T338A mutant gene after 48 hrs by agar dilution method. The format is functional. In short, it runs like this: as §1
Experiment [3] concerns Streptococcus pneumoniae. As to the kind of experiment: Antimicrobial activity against streptomycin- resistant Streptococcus pneumoniae R6 harboring PBP2x2349 mutant gene and Janus disruption at PBP1a after 48 hrs by agar dilution method. The class given is functional. In short, it runs like this:
as §1

Experiment [4] deals with Streptococcus pneumoniae. As to the kind of experiment: Antimicrobial activity against Streptococcus pneumoniae R6 harboring wild type PBP2x, disruption in PBP1a and aad9 disruption in CiaR gene after 48 hrs by agar dilution method. The format is functional. In outline:
as §1

The test system of experiment [5] is Streptococcus pneumoniae. Put plainly: Antimicrobial activity against Streptococcus pneumoniae R6 harboring PBP2x T338P mutant gene after 48 hrs by agar dilution method. The class given is functional. In outline:
as §1

Experiment [6] concerns Streptococcus pneumoniae. Put plainly: Antimicrobial activity against Streptococcus pneumoniae R6 harboring PBP2x2349 mutant gene after 48 hrs by agar dilution method. The class given is functional. In short, it runs like this: as §1
Experiment [7] deals with Streptococcus pneumoniae. Put plainly: Antimicrobial activity against Streptococcus pneumoniae R6 after 48 hrs by agar dilution method. The format is functional. In short, it runs like this:
as §1

Experiment [8] deals with Streptococcus pneumoniae. Put plainly: Antimicrobial activity against Streptococcus pneumoniae R6 harboring PBP2x T338G mutant gene after 48 hrs by agar dilution method. The class given is functional. In outline: as §1
The subject of experiment [9] is Streptococcus pneumoniae. Put plainly: Antimicrobial activity against streptomycin-resistant Streptococcus pneumoniae R6 harboring PBP2x T338G mutant gene and Janus disruption at PBP1a after 48 hrs by agar dilution method. The format is functional. In outline:
as §1

Experiment [10] relates to Streptococcus pneumoniae. Put plainly: Antimicrobial activity against Streptococcus pneumoniae R6 harboring PBP2x T338P mutant gene, disruption at PBP1a and aad9 disruption in CiaR gene after 48 hrs by agar dilution method. The class given is functional. In short, it runs like this: as §1
For experiment [11], the system named is Streptococcus pneumoniae. Put plainly: Antimicrobial activity against Streptococcus pneumoniae R6 harboring PBP2x T338A mutant gene, disruption at PBP1a and aad9 disruption in CiaR gene after 48 hrs by agar dilution method. The format is functional. In short, it runs like this:
as §1

Experiment [12] relates to Streptococcus pneumoniae. As to the kind of experiment: Antimicrobial activity against streptomycin-resistant Streptococcus pneumoniae R6 harboring PBP2x T338G and PBP1a2349 mutant gene after 48 hrs by agar dilution method. The format is functional. In short, it runs like this:
as §1

In experiment [13] the test system is Streptococcus pneumoniae. As to the kind of experiment: Antimicrobial activity against Streptococcus pneumoniae R6 harboring PBP2x T338G mutant gene, disruption at PBP1a and aad9 disruption in CiaR gene after 48 hrs by agar dilution method. The format is functional. In outline:
as §1

Experiment [14] concerns Streptococcus pneumoniae. As to the kind of experiment: Antimicrobial activity against Streptococcus pneumoniae R6 harboring PBP2x T338G mutant gene, disruption at PBP1a and aad9 disruption in CiaR gene after 48 hrs by agar dilution method.

Converted amounts (≈) assume the structure as drawn.

Take `CCN1CCN(C(=O)N[C@@H](C(=O)N[C@@H]2C(=O)N3[C@@H]2SC(C)(C)[C@@H]3C(=O)O)c2ccccc2)C(=O)C1=O` [PIPERACILLIN]: the MIC in the experiment with Streptococcus pneumoniae [1] came out at 0.11 µg/mL (≈ 0.213 µM); in the experiment with Streptococcus pneumoniae [2] it was 0.09 µg/mL (≈ 0.174 µM); against Streptococcus pneumoniae [3], 0.12 µg/mL (≈ 0.232 µM); against Streptococcus pneumoniae [4] it was 0.06 µg/mL (≈ 0.116 µM); in the experiment on Streptococcus pneumoniae [5], 0.06 µg/mL (≈ 0.116 µM); in the experiment with Streptococcus pneumoniae [6], 0.12 µg/mL (≈ 0.232 µM). In addition, the minimum inhibitory concentration (MIC) in the experiment with Streptococcus pneumoniae [7] was 0.04 µg/mL (≈ 0.0773 µM); against Streptococcus pneumoniae [8] it was 0.1 µg/mL (≈ 0.193 µM); against Streptococcus pneumoniae [9] it was 0.09 µg/mL (≈ 0.174 µM); against Streptococcus pneumoniae [10] it was 0.06 µg/mL (≈ 0.116 µM); with Streptococcus pneumoniae [11] it was 0.11 µg/mL (≈ 0.213 µM); in the experiment with Streptococcus pneumoniae [12], 0.06 µg/mL (≈ 0.116 µM). Besides, in the experiment with Streptococcus pneumoniae [13], the lowest concentration to inhibit growth (MIC) was 0.08 µg/mL (≈ 0.155 µM).
On to `Cc1onc(-c2ccccc2)c1C(=O)N[C@@H]1C(=O)N2[C@@H]1SC(C)(C)[C@@H]2C(=O)O` [OXACILLIN], for which the MIC in the experiment on Streptococcus pneumoniae [1] was determined as 0.85 µg/mL (≈ 2.12 µM); against Streptococcus pneumoniae [2], 0.18 µg/mL (≈ 0.448 µM); against Streptococcus pneumoniae [3], 0.95 µg/mL (≈ 2.37 µM); in the experiment on Streptococcus pneumoniae [4], 0.08 µg/mL (≈ 0.199 µM); against Streptococcus pneumoniae [5], 0.23 µg/mL (≈ 0.573 µM); in the experiment on Streptococcus pneumoniae [6], 1 µg/mL (≈ 2.49 µM). The minimal inhibitory concentration (MIC) was 0.08 µg/mL (≈ 0.199 µM) in the experiment on Streptococcus pneumoniae [7]; 0.25 µg/mL (≈ 0.623 µM) against Streptococcus pneumoniae [8]; 0.21 µg/mL (≈ 0.523 µM) against Streptococcus pneumoniae [9]; 0.24 µg/mL (≈ 0.598 µM) in the experiment with Streptococcus pneumoniae [10]; 0.2 µg/mL (≈ 0.498 µM) against Streptococcus pneumoniae [11]; 0.16 µg/mL (≈ 0.399 µM) against Streptococcus pneumoniae [12]. The MIC in the experiment with Streptococcus pneumoniae [13] was 0.25 µg/mL (≈ 0.623 µM).
With `CC1(C)S[C@@H]2[C@H](NC(=O)Cc3ccccc3)C(=O)N2[C@H]1C(=O)O` [PENICILLIN G], the minimal inhibitory concentration (MIC) against Streptococcus pneumoniae [1] worked out at 0.035 µg/mL (≈ 0.105 µM); in the experiment on Streptococcus pneumoniae [2], 0.03 µg/mL (≈ 0.0897 µM); against Streptococcus pneumoniae [3] it was 0.04 µg/mL (≈ 0.12 µM); in the experiment with Streptococcus pneumoniae [4] it was 0.02 µg/mL (≈ 0.0598 µM); against Streptococcus pneumoniae [5], 0.03 µg/mL (≈ 0.0897 µM); in the experiment on Streptococcus pneumoniae [6], 0.04 µg/mL (≈ 0.12 µM). Besides, the minimum inhibitory concentration (MIC) was found to be 0.02 µg/mL (≈ 0.0598 µM) in the experiment on Streptococcus pneumoniae [7]; 0.03 µg/mL (≈ 0.0897 µM) in the experiment with Streptococcus pneumoniae [8]; 0.025 µg/mL (≈ 0.0748 µM) with Streptococcus pneumoniae [14]; 0.02 µg/mL (≈ 0.0598 µM) against Streptococcus pneumoniae [9]; 0.04 µg/mL (≈ 0.12 µM) with Streptococcus pneumoniae [11]; 0.02 µg/mL (≈ 0.0598 µM) against Streptococcus pneumoniae [12]. In addition, in the experiment on Streptococcus pneumoniae [13], the MIC is 0.025 µg/mL (≈ 0.0748 µM).
Take `CO/N=C(\C(=O)N[C@@H]1C(=O)N2C(C(=O)O)=C(COC(C)=O)CS[C@H]12)c1csc(N)n1` [CEFOTAXIME]: the MIC in the experiment on Streptococcus pneumoniae [1] was 1 µg/mL (≈ 2.2 µM); against Streptococcus pneumoniae [2], 0.035 µg/mL (≈ 0.0768 µM); in the experiment on Streptococcus pneumoniae [3] it was 0.2 µg/mL (≈ 0.439 µM); against Streptococcus pneumoniae [4], 0.025 µg/mL (≈ 0.0549 µM); against Streptococcus pneumoniae [5], 0.04 µg/mL (≈ 0.0878 µM); in the experiment with Streptococcus pneumoniae [6] it was 0.3 µg/mL (≈ 0.659 µM). Moreover, the MIC against Streptococcus pneumoniae [7] was determined as 0.02 µg/mL (≈ 0.0439 µM); in the experiment on Streptococcus pneumoniae [8], 0.045 µg/mL (≈ 0.0988 µM); in the experiment on Streptococcus pneumoniae [9], 0.03 µg/mL (≈ 0.0659 µM); in the experiment with Streptococcus pneumoniae [10], 0.045 µg/mL (≈ 0.0988 µM); in the experiment with Streptococcus pneumoniae [11], 0.045 µg/mL (≈ 0.0988 µM); against Streptococcus pneumoniae [12], 0.03 µg/mL (≈ 0.0659 µM). Besides, the lowest concentration to inhibit growth in the experiment on Streptococcus pneumoniae [13] (MIC) was 0.055 µg/mL (≈ 0.121 µM).

What is called MIC is the lowest concentration found to suppress growth.

The record behind these values is ChEMBL document CHEMBL1629641, “An important site in PBP2x of penicillin-resistant clinical isolates of Streptococcus pneumoniae: mutational analysis of Thr338” (2009).
